Experiment: Inhibitory concentration against rat Calcium-activated potassium channel (IKca)
Summary of the method: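 IC50 taken as the mean of at least two separate experiments, each run in triplicate.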

Row | Compound | IC50 [nM]
1 | CNC1=C(C(=O)OC)C(c2cccc(Cl)c2Cl)C2=C(COC2=O)C1 (stereo not given) | 400
2 | COC(=O)C1=C(C)CC(C)=C(C(=O)OC)C1C1CCCCC1 | > 1000
3 | COC(=O)C1=C(C)CC(C)=C(C(=O)O)C1c1ccc(Cl)c(C(F)(F)F)c1 (stereo not given) | > 1000
4 | CNC1=C(C(=O)OC)C(c2cccc([N+](=O)[O-])c2)C2=C(COC2=O)C1 (stereo not given) | 200
5 | COC(=O)C1=C(C)CC(C)=C(C(=O)OC(C)(C)C)C1c1ccc(Cl)c(C(F)(F)F)c1 (stereo not given) | > 1000
6 | CNC1=C(C(=O)OC)C(c2ccc(C(F)(F)F)cc2)C(C(=O)OC)=C(C)C1 (stereo not given) | 200
7 | COC(=O)C1=C(C)CC(C)=C(C(=O)OC)C1c1cccnc1 | > 1000

Next, values leading:

Row | IC50 [nM] | Compound
8 | 200 | CCO/C(O)=C1/C(=O)CC2=C(C(=O)OC2)C1c1ccccc1Cl (stereo not given)
9 | 20 | CNC1=C(C(=O)OC)C(c2ccc([N+](=O)[O-])cc2)C(C(=O)OC)=C(C)C1 (stereo not given)
10 | 1.5 | COC(=O)C1=C(C)CC(C)=C(C(=O)OC)C1c1ccc(Cl)c(C(F)(F)F)c1
11 | 25 | CNC1=C(C(=O)OC)C(c2cccc([N+](=O)[O-])c2)C(C(=O)OC)=C(C)C1 (stereo not given)
12 | 8 | COC(=O)C1=C(C)CC2=C(C(=O)OC2)C1c1ccc(Cl)c(C(F)(F)F)c1 (stereo not given)
13 | 100 | COC(=O)C1=C(C)CC(C)=C(C(=O)OC)C1c1cc(Cl)cc(Cl)c1
14 | 30 | COC(=O)C1=C(C)CC(C)=C(C(N)=O)C1c1ccc(Cl)c(C(F)(F)F)c1 (stereo not given)
15 | 40 | CCO/C(O)=C1/C(=O)CC2=C(C(=O)OC2)C1c1ccc(Cl)c(C(F)(F)F)c1 (stereo not given)
